Test results reported in ChEMBL document CHEMBL1123814, “Synthesis and beta-lactamase inhibitory properties of 2 beta-[(1,2,3-triazol-1-yl)methyl]-2 alpha-methylpenam-3 alpha-carboxylic acid 1,1-dioxide and related triazolyl derivatives” (J Med Chem, 1987).
≈ marks a conversion by molar mass, not a printed value.

Legend:
Serratia marcescens [1] = experiment: Growth inhibition against Beta lactamase producing bacteria, Serratia marcescens was determined for the compound in the combination with Ampicillin; format: functional
In short: (§1)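 Bacteria (β-lactamase producers) were grown in Mueller Hinton broth and diluted to 10⁷ cfu/mL. They were inoculated into the same medium containing ampicillin plus triazole and incubated at 37 °C for 20 h. The MIC was the lowest concentration leaving the medium free of turbidity.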

Escherichia coli [2] = experiment: Minimum inhibitory concentration against 30 strains of Escherichia coli; format: functional
Staphylococcus aureus [3] = experiment: Growth inhibition against Beta lactamase producing bacteria, Staphylococcus aureus (ATCC90124) was determined for the compound in the combination with Ampicillin; format: functional; in short: as §1
Proteus mirabilis [4] = experiment: Growth inhibition against Beta lactamase producing bacteria, Proteus mirabilis (121K) was determined for the compound in the combination with Ampicillin; format: functional; in short: as §1
Proteus vulgaris [5] = experiment: Growth inhibition against Beta lactamase producing bacteria, Proteus vulgaris (IID OX-19)was determined for the compound in the combination with Ampicillin; format: functional; in short: as §1
Escherichia coli [6] = experiment: Growth inhibition against Beta lactamase producing bacteria, Escherichia coli (TH-397) was determined for the compound in the combination with Ampicillin; format: functional; in short: as §1
Staphylococcus aureus [7] = experiment: Growth inhibition against Beta lactamase producing bacteria, Staphylococcus aureus (S-54K) was determined for the compound in the combination with Ampicillin; format: functional; in short: as §1
Escherichia coli [8] = experiment: Growth inhibition against Beta lactamase producing bacteria, Escherichia coli (TH-13) was determined for the compound in the combination with Ampicillin; format: functional; in short: as §1
Escherichia coli [9] = experiment: Minimum inhibitory concentration of Ampicillin required for growth inhibition of Beta lactamase producing bacteria Clinically isolated Escherichia coli (TH-397); format: functional
In short: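 Broth microdilution in Mueller Hinton broth. Ampicillin was tested with the triazole fixed at 10 µg/mL against a β-lactamase-producing clinical isolate, with an inoculum of 10⁷ cfu/mL. Plates were incubated at 37 °C for 20 h. The MIC was the lowest concentration that left the medium free of turbidity.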

Serratia marcescens [10] = experiment: Minimum inhibitory concentration of Ampicillin required for growth inhibition of Beta lactamase producing bacteria Serratia marcescens; format: functional
In short: (§2)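 Micro broth dilution MIC of ampicillin tested on its own. β-Lactamase-producing bacteria were grown in Mueller Hinton broth and inoculated at 10⁷ cfu/mL into medium containing ampicillin.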

Escherichia coli [11] = experiment: Minimum inhibitory concentration of Ampicillin required for growth inhibition of Beta lactamase producing bacteria Clinically isolated Escherichia coli (TH-13); format: functional
In short: (§3)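 The inoculum was 10⁷ cfu/mL, incubated at 37 °C for 20 h. The MIC was the lowest concentration that left the medium free of turbidity.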

Staphylococcus aureus [12] = experiment: Minimum inhibitory concentration of Ampicillin required for growth inhibition of Beta lactamase producing bacteria Staphylococcus aureus (ATCC90124); format: functional; in short: as §3
Staphylococcus aureus [13] = experiment: Minimum inhibitory concentration of Ampicillin required for growth inhibition of Beta lactamase producing bacteria Staphylococcus aureus (S-54K); format: functional; in short: as §3
Proteus vulgaris [14] = experiment: Minimum inhibitory concentration of Ampicillin required for growth inhibition of Beta lactamase producing bacteria Proteus vulgaris (IID OX-19); format: functional; in short: as §2
Proteus mirabilis [15] = experiment: Minimum inhibitory concentration of Ampicillin required for growth inhibition of Beta lactamase producing bacteria Proteus mirabilis (121K); format: functional; in short: as §2
[16] = Inhibitory activity against cephalosporinase from Proteus vulgaris TH-147 using cephalexin (40 uM) as a substrate
In short: (§4)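 Isolated β-lactamase (cephalosporinase) was inhibited in a microiodometric assay. Substrate concentration was 40 μM, and the 50% inhibitory concentration (M) was determined.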

[17] = Inhibitory activity against cephalosporinase from Proteus morganii TH-64 using cephalothin (40 uM) as a substrate; […]; set-up: species or system Morganella morganii; in short: as §4
Beta-lactamase OXA-1 = Beta-lactamase OXA-1 (Escherichia coli, UniProt P13661); experiment: Inhibitory activity against Beta-lactamase type OXA1 (penicillinase) from Escherichia coli OXA1 using ampicillin (40 uM) as a substrate
Sequence of Beta-lactamase OXA-1 (P13661 whole entry): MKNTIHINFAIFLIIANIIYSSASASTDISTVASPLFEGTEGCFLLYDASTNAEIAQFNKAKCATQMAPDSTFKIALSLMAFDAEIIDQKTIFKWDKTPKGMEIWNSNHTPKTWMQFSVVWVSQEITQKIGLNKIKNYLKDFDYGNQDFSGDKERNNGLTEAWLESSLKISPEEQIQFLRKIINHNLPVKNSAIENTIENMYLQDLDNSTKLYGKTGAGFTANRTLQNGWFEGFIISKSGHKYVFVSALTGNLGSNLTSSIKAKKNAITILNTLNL
In short: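 Isolated β-lactamase tested by microiodometric assay, measuring substrate hydrolysis. Ampicillin substrate at 40 μM. Value reported as the 50% inhibitory concentration.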

[18] = Inhibitory activity against cephalosporinase from Proteus morganii TH-64 using cephalothin (40 uM) as a substrate; set-up: species or system Morganella morganii
In short: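 Isolated β-lactamases were tested by the microiodometric assay, with each line's substrate at 40 μM.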

Row | SMILES | MIC (Serratia marcescens [1]) | MIC (Staphylococcus aureus [3]) | MIC (Proteus mirabilis [4]) | MIC (Proteus vulgaris [5]) | MIC (Escherichia coli [6]) | MIC (Staphylococcus aureus [7]) | MIC (Escherichia coli [8]) | MIC50 (Escherichia coli [2]) | MIC70 (Escherichia coli [2]) | other results
1 | CC1(C)S[C@@H]2[C@H](NC(=O)[C@H](N)c3ccccc3)C(=O)N2[C@H]1C(=O)O.CC1(C)[C@H](C(=O)O)N2C(=O)C[C@H]2S1(=O)=O | 3.13 µg/mL | 0.2 µg/mL | 6.25 µg/mL | 1.56 µg/mL | 0.78 µg/mL | 0.2 µg/mL | 6.25 µg/mL | 12.5 µg/mL | 100 µg/mL | –
2 | CC1(C)[C@H](C(=O)O)N2C(=O)C[C@H]2S1(=O)=O.CCN1CCN(C(=O)N[C@@H](C(=O)N[C@@H]2C(=O)N3[C@@H]2SC(C)(C)[C@@H]3C(=O)O)c2ccccc2)C(=O)C1=O | – | – | – | – | – | – | – | 12.5 µg/mL | 25 µg/mL | –
3 | CC1(C)S[C@@H]2[C@H](/N=C/N3CCCCCC3)C(=O)N2[C@H]1C(=O)O.CC1(C)[C@H](C(=O)O)N2C(=O)C[C@H]2S1(=O)=O | – | – | – | – | – | – | – | 0.1 µg/mL | 0.39 µg/mL | –
4 | CC1(C)S[C@@H]2[C@H](/N=C/N3CCCCCC3)C(=O)N2[C@H]1C(=O)O [AMDINOCILLIN] | – | – | – | – | – | – | – | 3.13 µg/mL (≈ 9.62 µM) | 12.5 µg/mL (≈ 38.4 µM) | –
5 | CC1(C)S[C@@H]2[C@H](NC(=O)[C@H](N)c3ccccc3)C(=O)N2[C@H]1C(=O)O [AMPICILLIN] | – | – | – | – | – | – | – | 400 µg/mL (≈ 1140 µM) | >400 µg/mL | MIC (Escherichia coli [9]): 400 µg/mL (≈ 1140 µM); MIC (Serratia marcescens [10]): 400 µg/mL (≈ 1140 µM); MIC (Escherichia coli [11]): 200 µg/mL (≈ 572 µM); MIC (Staphylococcus aureus [12]): 25 µg/mL (≈ 71.5 µM); MIC (Staphylococcus aureus [13]): 25 µg/mL (≈ 71.5 µM); MIC (Proteus vulgaris [14]): 200 µg/mL (≈ 572 µM); MIC (Proteus mirabilis [15]): > 400 µg/mL
6 | CC1=C(C(=O)O)N2C(=O)[C@@H](NC(=O)[C@H](N)c3ccccc3)[C@H]2SC1 [CEPHALEXIN ANHYDROUS] | – | – | – | – | – | – | – | 25 µg/mL (≈ 72 µM) | 100 µg/mL (≈ 288 µM) | –
7 | O=C(O)[C@H]1/C(=C/CO)O[C@@H]2CC(=O)N21 [CLAVULANIC ACID] | – | – | – | – | – | – | – | – | – | IC50 [16]: 160 nM; IC50 [17]: Not Active; IC50 (Beta-lactamase OXA-1): 3.2 µM
8 | CCN1CCN(C(=O)N[C@@H](C(=O)N[C@@H]2C(=O)N3[C@@H]2SC(C)(C)[C@@H]3C(=O)O)c2ccccc2)C(=O)C1=O [PIPERACILLIN] | – | – | – | – | – | – | – | 50 µg/mL (≈ 96.6 µM) | 200 µg/mL (≈ 386 µM) | –
9 | CC1(C)[C@H](C(=O)O)N2C(=O)C[C@H]2S1(=O)=O [SULBACTAM] | – | – | – | – | – | – | – | – | – | IC50 [18]: 1000 nM; IC50 [16]: 800 nM; IC50 (Beta-lactamase OXA-1): 22 µM

Second part, led by results:

Row | MIC (Serratia marcescens [1]) | MIC (Staphylococcus aureus [3]) | MIC (Proteus mirabilis [4]) | MIC (Proteus vulgaris [5]) | MIC (Escherichia coli [6]) | MIC (Staphylococcus aureus [7]) | MIC (Escherichia coli [8]) | SMILES | MIC50 (Escherichia coli [2]) | MIC70 (Escherichia coli [2]) | other results
10 | 25 µg/mL | 0.2 µg/mL | 0.78 µg/mL | 0.39 µg/mL | 6.25 µg/mL | 0.2 µg/mL | 6.25 µg/mL | CC1(C)S[C@@H]2[C@H](NC(=O)C(N)c3ccccc3)C(=O)N2[C@H]1C(=O)O.COC(=O)c1cnnn1C[C@@]1(C)[C@H](C(=O)[O-])C2C(=O)CC2S1(=O)=O.[Na+] (stereo not given in full) | – | – | –
11 | 100 µg/mL | 0.39 µg/mL | 25 µg/mL | 1.56 µg/mL | 50 µg/mL | 0.78 µg/mL | 100 µg/mL | CC1(C)S[C@@H]2[C@H](NC(=O)C(N)c3ccccc3)C(=O)N2[C@H]1C(=O)O.C[C@]1(Cn2cc([Si](C)(C)C)nn2)[C@H](C(=O)[O-])C2C(=O)CC2S1(=O)=O.[Na+] (stereo not given in full) | – | – | –
12 | 12.5 µg/mL | 0.2 µg/mL | 0.78 µg/mL | 0.39 µg/mL | 3.13 µg/mL | 0.2 µg/mL | 3.13 µg/mL | CC1(C)S[C@@H]2[C@H](NC(=O)C(N)c3ccccc3)C(=O)N2[C@H]1C(=O)O.COC(=O)c1cn(C[C@@]2(C)[C@H](C(=O)[O-])C3C(=O)CC3S2(=O)=O)nn1.[Na+] (stereo not given in full) | – | – | –
